One data set addresses Translocator protein (Rattus norvegicus, UniProt P16257). In words: Displacement of [3H]PK11195 from TSPO in rat heart membranes after 15 mins by scintillation counting method. The class given is cell membranes, Membrane. A general note: In a radioligand displacement assay an active substance lowers the binding of a labelled ligand.
The species named for another data set is Rattus norvegicus. In words: Displacement of [3H]flunitrazepam from CBR in rat cerebral cortex membranes at 1 uM relative to control. The class given is cell membranes. The settings on record: Membrane.
The nature of data set [1]: n-Octanol-buffer partition coefficient, log D of the compound at pH 7.4 by HPLC method. The class given is physicochemical.
Data set [2] is described as follows: Intrinsic clearance in human hepatic microsomes assessed per mg protein up to 30 mins in presence of NADPH by UPLC-MS method. The class given is ADME. Conditions: liver microsomes, read-out: CLH. In outline: (§1)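 Hepatic microsomes (male CD1 mouse, male Sprague-Dawley rat, or pooled human) at 0.25 mg/mL protein, substrate 0.5 µM, 1 mM NADPH; samples at 0, 5, 10, 20, 30 min, quenched with 1 volume CH3CN, centrifuged, supernatant by UPLC/HRMS. % remaining vs T0 (analyte/internal standard ratio); k from ln(% stability) vs time; InC = k/protein concentration × 1000.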
In general terms: Liver microsomes are a subcellular fraction often used to study metabolism.

The nature of data set [3]: Intrinsic clearance in CD1 mouse hepatic microsomes assessed per mg protein up to 30 mins in presence of NADPH by UPLC-MS method. The class given is ADME. Conditions: liver microsomes, read-out: CLH. The method in brief:
as §1

The nature of data set [4]: Intrinsic clearance in Sprague-Dawley rat hepatic microsomes assessed per mg protein up to 30 mins in presence of NADPH by UPLC-MS method. The class given is ADME. Conditions: liver microsomes, read-out: CLH. The method in brief:
as §1

This is an account of results in ChEMBL document CHEMBL3877263, “Synthesis and in vitro characterization of novel fluorinated derivatives of the translocator protein 18 kDa ligand CfO-DPA-714” (Eur J Med Chem, 2017).

pKi: −log10 of the molar value. Bounds are passed on as bounds.

Chain of Translocator protein (P16257 whole entry, looked up): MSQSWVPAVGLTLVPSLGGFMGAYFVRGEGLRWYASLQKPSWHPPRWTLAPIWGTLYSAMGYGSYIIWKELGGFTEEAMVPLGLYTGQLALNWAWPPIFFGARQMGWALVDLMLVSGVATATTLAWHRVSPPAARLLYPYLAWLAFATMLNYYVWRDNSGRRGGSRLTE

By pKi is commonly meant the Ki on a negative log10 scale, so that one unit is a factor of ten. A lower pKi goes with a high Ki. One may read the inhibition as the percentage by which the read-out fell short of the control. As usually defined, the logD is the decadic logarithm of the distribution of all forms, ionised or not, between an organic phase and buffer at a given pH. A high value points to higher lipophilicity. For the compound `Cc1cc(C)n2nc(-c3ccc(CCCF)cc3)c(CC(=O)NC3CC3)c2n1`, at Translocator protein, the negative logarithm of the Ki (pKi) was 7.77. The compound also returned an inhibition in the data set listed under Rattus norvegicus of 0%. This compound also gave a pH-dependent lipophilicity (logD) in data set [1] of 2.69.

On Translocator protein, `Cc1cc(C)n2nc(-c3ccc(CCCF)cc3)c(CC(=O)N3CCOCC3)c2n1` showed a negative-log Ki (pKi) of 7.57. In addition, the inhibition in the data set listed under Rattus norvegicus is 0%. Also, the log distribution coefficient (logD) in data set [1] was 2.56.

As to `Cc1cc(C)n2nc(-c3ccc(CCCF)cc3)c(CC(=O)N(C)C)c2n1`, the negative logarithm of the Ki (pKi) at Translocator protein was 7.82. In the data set listed under Rattus norvegicus, the inhibition was found to be 2%. This compound had a logD in data set [1] of 2.68.

The compound `Cc1cc(C)n2nc(-c3ccc(CCCF)cc3)c(CC(=O)N3CCC3)c2n1` had a pKi at Translocator protein of 7.49. In the data set filed under Rattus norvegicus, this compound displayed an inhibition of 0%. Further, in data set [1], the logD turned out to be 2.73.

In the case of `Cc1cc(C)n2nc(-c3ccc(CCCF)cc3)c(CC(=O)N(C)Cc3ccccn3)c2n1`, the figures for the microsomal CLint in data set [2], in data set [3] and in data set [4] were 270 µL/min/mg, 947 µL/min/mg and 610 µL/min/mg, respectively. This compound gave a negative logarithm of the Ki (pKi) at Translocator protein of 8.92. The inhibition in the data set filed under Rattus norvegicus was determined as 0%. The same compound had a logD in data set [1] of 3.16.

Turning to `CCN(CC)C(=O)Cc1c(-c2ccc(CCCF)cc2)nn2c(C)cc(C)nc12`, the microsomal CLint in data set [2] was 241 µL/min/mg; in data set [3], 865 µL/min/mg; in data set [4], over 1000 µL/min/mg. The inhibition in the data set filed under Rattus norvegicus amounted to 0%. In data set [1], this compound showed a logD of 3.51.

Consider `CCCN(CCC)C(=O)Cc1c(-c2ccc(CCCF)cc2)nn2c(C)cc(C)nc12`, for which the microsomal CLint in data set [2], in data set [3] and in data set [4] was over 1000 µL/min/mg each time. The same compound showed a pKi at Translocator protein of 9.59. Also, the inhibition in the data set filed under Rattus norvegicus worked out at 0%. Further, the logD in data set [1] was 4.39.

Turning to `Cc1cc(C)n2nc(-c3ccc(CCCF)cc3)c(CC(=O)N(C)CCc3ccccc3)c2n1`, the microsomal CLint in data set [2], in data set [3] and in data set [4] was over 1000 µL/min/mg throughout. At Translocator protein, the negative logarithm of the Ki (pKi) was 8.96. In the data set filed under Rattus norvegicus, this compound returned an inhibition of 0%. The compound also yielded a logD in data set [1] of 4.08.

`Cc1cc(C)n2nc(-c3ccc(CCCF)cc3)c(CC(=O)N3CCCCC3)c2n1`: the figures for the microsomal CLint in data set [2], in data set [3] and in data set [4] were 424 µL/min/mg, 931 µL/min/mg and over 1000 µL/min/mg, respectively. Further, the pKi at Translocator protein is 8.66. Besides, in the data set filed under Rattus norvegicus, the inhibition was 0%. In data set [1], this compound gave a pH-dependent lipophilicity (logD) of 3.56.

For `CCCN(C)C(=O)Cc1c(-c2ccc(CCCF)cc2)nn2c(C)cc(C)nc12`, the values for the microsomal CLint in data set [2], in data set [3] and in data set [4] were 321 µL/min/mg, 781 µL/min/mg and over 1000 µL/min/mg, respectively. In addition, the pKi at Translocator protein is 9.60. This compound registered an inhibition in the data set listed under Rattus norvegicus of 0%. The compound further displayed a logD in data set [1] of 3.65.

`Cc1cc(C)n2nc(-c3ccc(CCCF)cc3)c(CC(=O)N3CCCC3)c2n1` gave a pKi on Translocator protein of 7.59. The inhibition in the data set filed under Rattus norvegicus is 0%. The compound further yielded a logD in data set [1] of 3.04.

Take `CCN(CC)C(=O)Cc1c(-c2ccc(OCCF)cc2)nn2c(C)cc(C)nc12` [DPA-714]: the microsomal CLint is 68 µL/min/mg in data set [2], 408 µL/min/mg in data set [3] and over 1000 µL/min/mg in data set [4]. Further, in the data set listed under Rattus norvegicus, the inhibition came out at 0%.

At Translocator protein, `Cc1cc(C)n2nc(-c3ccc(CCCF)cc3)c(CC(=O)N3CCNCC3)c2n1` showed a negative-log Ki (pKi) of 6.59. This compound showed an inhibition in the data set filed under Rattus norvegicus of 0%. In addition, the logD in data set [1] turned out to be 0.87.

With `Cc1cc(C)n2nc(-c3ccc(CCCF)cc3)c(CC(=O)N(C)Cc3cccnc3)c2n1`, the microsomal CLint in data set [2] is 862 µL/min/mg; in data set [3], over 1000 µL/min/mg; in data set [4] it was over 1000 µL/min/mg. The compound further gave a negative-log Ki (pKi) on Translocator protein of 8.55. Besides, in the data set listed under Rattus norvegicus, the inhibition is 0%. This compound returned a logD in data set [1] of 2.61.

On to `Cc1cc(C)n2nc(-c3ccc(CCCF)cc3)c(CC(=O)N(C)Cc3ccccc3)c2n1`, for which the microsomal CLint in data set [2], in data set [3] and in data set [4] was over 1000 µL/min/mg throughout. In addition, the pKi at Translocator protein was 9.52. In the data set filed under Rattus norvegicus, this compound had an inhibition of 0%. In data set [1], this compound registered a logD of 3.98.
